Experimental data as given in ChEMBL document CHEMBL1914441, “Discovery and optimization of a biphenylacetic acid series of prostaglandin D2 receptor DP2 antagonists with efficacy in a murine model of allergic rhinitis” (Bioorg Med Chem Lett, 2011).
Active and inactive are the calls of the source. No cut-off for these calls is given here.

What was measured:
[1] = target: T1, Prostaglandin D2 receptor 2 (Homo sapiens, UniProt Q9Y5Y4); experiment: Displacement of [3H]-PGD2 from human prostanoid DP2 receptor expressed in human 293T cells by liquid scintillation counting; format: cell-based
T1 sequence (Q9Y5Y4 whole entry): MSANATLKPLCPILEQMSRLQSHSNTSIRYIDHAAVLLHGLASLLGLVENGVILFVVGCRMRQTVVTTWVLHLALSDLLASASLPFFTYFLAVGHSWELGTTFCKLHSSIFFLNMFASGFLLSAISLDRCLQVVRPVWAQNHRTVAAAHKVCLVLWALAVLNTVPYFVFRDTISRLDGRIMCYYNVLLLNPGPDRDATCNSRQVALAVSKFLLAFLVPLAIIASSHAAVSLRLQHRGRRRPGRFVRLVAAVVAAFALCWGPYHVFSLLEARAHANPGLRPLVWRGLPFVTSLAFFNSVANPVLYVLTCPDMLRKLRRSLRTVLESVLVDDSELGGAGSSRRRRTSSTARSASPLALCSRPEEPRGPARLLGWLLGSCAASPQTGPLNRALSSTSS
In short: (§1)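 Membranes from 293 cells stably expressing human DP2 were incubated with [³H]-PGD₂ across increasing compound concentrations. Membranes were harvested and washed, and bound radioactivity was counted. The IC50 is the concentration giving 50% inhibition of [³H]-PGD₂ binding. The assay was run without and with 0.2% human serum albumin to gauge protein shift. Mean of at least three experiments.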

[2] = target: T1, Prostaglandin D2 receptor 2; experiment: Displacement of [3H]-PGD2 from human prostanoid DP2 receptor expressed in human 293T cells by liquid scintillation counting in presence of 0.2 % human serum albumin; format: cell-based; in short: as §1
[3] = target: T2, Prostaglandin D2 receptor (Homo sapiens, UniProt Q13258); experiment: Displacement of [3H]-PGD2 from human DP1 receptor expressed in human platelet membranes; format: cell membranes
T2 sequence (Q13258 whole entry): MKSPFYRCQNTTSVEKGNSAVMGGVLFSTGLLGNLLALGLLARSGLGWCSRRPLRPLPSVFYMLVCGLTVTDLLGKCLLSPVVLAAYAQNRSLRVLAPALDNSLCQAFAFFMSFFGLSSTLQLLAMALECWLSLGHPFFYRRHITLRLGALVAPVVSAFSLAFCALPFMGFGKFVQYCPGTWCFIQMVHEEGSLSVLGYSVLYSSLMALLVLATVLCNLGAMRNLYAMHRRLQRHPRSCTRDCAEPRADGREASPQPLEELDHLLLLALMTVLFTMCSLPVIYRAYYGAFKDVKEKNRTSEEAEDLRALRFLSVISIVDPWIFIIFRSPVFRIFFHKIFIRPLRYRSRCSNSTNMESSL

Thromboxane A2 receptor = target: T3, Thromboxane A2 receptor (Homo sapiens, UniProt P21731); experiment: Displacement of [3H]-SQ-29,548 from human TP receptor expressed in human platelet membranes; format: cell membranes
T3 sequence (P21731 whole entry): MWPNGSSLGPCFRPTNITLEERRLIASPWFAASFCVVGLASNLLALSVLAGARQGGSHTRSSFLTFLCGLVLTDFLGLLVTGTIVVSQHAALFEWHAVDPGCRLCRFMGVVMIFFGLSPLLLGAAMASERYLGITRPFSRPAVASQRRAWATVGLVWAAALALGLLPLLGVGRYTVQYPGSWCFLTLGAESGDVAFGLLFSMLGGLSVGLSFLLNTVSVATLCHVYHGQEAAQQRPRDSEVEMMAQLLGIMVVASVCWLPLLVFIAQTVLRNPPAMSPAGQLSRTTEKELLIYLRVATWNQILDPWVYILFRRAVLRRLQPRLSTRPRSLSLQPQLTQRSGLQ
In short: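 TP binding was measured with human platelet membranes and ³H-SQ-29,548 as radioligand.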

Prostacyclin receptor = Prostacyclin receptor (Homo sapiens, UniProt P43119); experiment: Displacement of [3H]-iloprost from human prostanoid IP receptor expressed in human 293T cells membranes; format: cell membranes
In short: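 IP binding was measured with membranes from hIP/293 cells and ³H-iloprost as radioligand.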

Cytochrome P450 3A4 = Cytochrome P450 3A4 (Homo sapiens, UniProt P08684); experiment: Inhibition of human CYP3A4; format: ADME
Cytochrome P450 2C9 = Cytochrome P450 2C9 (Homo sapiens, UniProt P11712); experiment: Inhibition of human CYP2C9; format: ADME
Cytochrome P450 2D6 = Cytochrome P450 2D6 (Homo sapiens, UniProt P10635); experiment: Inhibition of human CYP2D6; format: ADME
hERG (KCNH2) = hERG (KCNH2) (Homo sapiens, UniProt Q12809); experiment: Inhibition of human ERG at 10 uM by patch clamp assay
In short: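 hERG inhibition was measured by patch clamp, performed by an external contract laboratory.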

[4] = Half life in rat at 2 mg/kg, iv; format: ADME, organism-based; set-up: dose 2 mg/kg, route intravenous; settings: in vivo
In short: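 Rat dosing used the sodium salt, given IV at 2 mpk in water.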

[5] = Half life in dog at 2 mg/kg, iv and 5 mg/kg, po; format: ADME, organism-based, Canis lupus familiaris; settings: in vivo
In short: (§2)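 Dog dosing used the sodium salt, given IV at 2 mpk in saline and PO at 5 mpk in 0.5% Methocel.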

[6] = Oral bioavailability in dog at 5 mg/kg; format: ADME, organism-based, Canis lupus familiaris; settings: in vivo; in short: as §2
Mus musculus = experiment: Antiallergic effect in ovalbumin-sensitized BALB/c mouse allergic rhinitis model assessed as reduction in sneezing symptoms at 10 mg/kg, po administered 1 hr prior to OVA challenge on days 31 and 32 measured for 8 mins immediately after OVA challenge on day 32; format: functional, organism-based; set-up: dose 10 mg/kg
In short: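 Female BALB/c mice sensitized with intraperitoneal OVA (10 µg in Alum) on days 0 and 7, then given nasal OVA challenge. Compound or water vehicle was dosed orally 1 h before challenge on days 31 and 32 only. Sneezing was counted over an 8 min session immediately after the day 32 challenge. n = 4–10 mice per group, means ± SEM, Dunnett's test after ANOVA versus vehicle.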

[7] = Oral bioavailability in rat at 10 mg/kg; settings: in vivo

Cytochrome P450 2D6, sequence (P10635 whole entry): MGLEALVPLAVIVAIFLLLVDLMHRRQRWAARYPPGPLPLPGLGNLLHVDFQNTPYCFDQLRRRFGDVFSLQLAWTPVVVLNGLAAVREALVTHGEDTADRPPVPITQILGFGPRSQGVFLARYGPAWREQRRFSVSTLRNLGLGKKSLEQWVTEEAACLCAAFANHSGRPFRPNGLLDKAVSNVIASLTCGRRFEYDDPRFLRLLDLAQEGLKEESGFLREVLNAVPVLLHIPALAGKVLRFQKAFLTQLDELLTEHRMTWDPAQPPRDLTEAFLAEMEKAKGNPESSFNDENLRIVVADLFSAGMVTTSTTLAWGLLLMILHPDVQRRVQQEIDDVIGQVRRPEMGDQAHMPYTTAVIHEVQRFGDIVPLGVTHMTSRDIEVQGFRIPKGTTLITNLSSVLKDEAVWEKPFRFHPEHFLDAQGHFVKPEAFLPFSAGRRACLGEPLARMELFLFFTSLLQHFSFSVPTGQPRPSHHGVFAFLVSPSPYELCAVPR
Cytochrome P450 3A4, sequence (P08684 whole entry): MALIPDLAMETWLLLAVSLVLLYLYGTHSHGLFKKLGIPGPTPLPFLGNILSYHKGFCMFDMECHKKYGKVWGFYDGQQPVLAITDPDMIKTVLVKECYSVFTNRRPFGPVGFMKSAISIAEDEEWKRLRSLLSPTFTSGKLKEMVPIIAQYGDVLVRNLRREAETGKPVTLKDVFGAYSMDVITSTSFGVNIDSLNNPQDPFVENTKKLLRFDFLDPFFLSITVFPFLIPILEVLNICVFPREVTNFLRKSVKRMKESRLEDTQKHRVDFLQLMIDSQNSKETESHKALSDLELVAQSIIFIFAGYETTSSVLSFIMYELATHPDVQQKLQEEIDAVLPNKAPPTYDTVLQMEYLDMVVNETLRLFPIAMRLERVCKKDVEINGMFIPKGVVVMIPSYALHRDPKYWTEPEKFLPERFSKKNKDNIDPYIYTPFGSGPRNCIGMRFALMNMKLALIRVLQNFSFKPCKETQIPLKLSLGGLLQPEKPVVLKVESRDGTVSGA
hERG (KCNH2), sequence (Q12809 whole entry): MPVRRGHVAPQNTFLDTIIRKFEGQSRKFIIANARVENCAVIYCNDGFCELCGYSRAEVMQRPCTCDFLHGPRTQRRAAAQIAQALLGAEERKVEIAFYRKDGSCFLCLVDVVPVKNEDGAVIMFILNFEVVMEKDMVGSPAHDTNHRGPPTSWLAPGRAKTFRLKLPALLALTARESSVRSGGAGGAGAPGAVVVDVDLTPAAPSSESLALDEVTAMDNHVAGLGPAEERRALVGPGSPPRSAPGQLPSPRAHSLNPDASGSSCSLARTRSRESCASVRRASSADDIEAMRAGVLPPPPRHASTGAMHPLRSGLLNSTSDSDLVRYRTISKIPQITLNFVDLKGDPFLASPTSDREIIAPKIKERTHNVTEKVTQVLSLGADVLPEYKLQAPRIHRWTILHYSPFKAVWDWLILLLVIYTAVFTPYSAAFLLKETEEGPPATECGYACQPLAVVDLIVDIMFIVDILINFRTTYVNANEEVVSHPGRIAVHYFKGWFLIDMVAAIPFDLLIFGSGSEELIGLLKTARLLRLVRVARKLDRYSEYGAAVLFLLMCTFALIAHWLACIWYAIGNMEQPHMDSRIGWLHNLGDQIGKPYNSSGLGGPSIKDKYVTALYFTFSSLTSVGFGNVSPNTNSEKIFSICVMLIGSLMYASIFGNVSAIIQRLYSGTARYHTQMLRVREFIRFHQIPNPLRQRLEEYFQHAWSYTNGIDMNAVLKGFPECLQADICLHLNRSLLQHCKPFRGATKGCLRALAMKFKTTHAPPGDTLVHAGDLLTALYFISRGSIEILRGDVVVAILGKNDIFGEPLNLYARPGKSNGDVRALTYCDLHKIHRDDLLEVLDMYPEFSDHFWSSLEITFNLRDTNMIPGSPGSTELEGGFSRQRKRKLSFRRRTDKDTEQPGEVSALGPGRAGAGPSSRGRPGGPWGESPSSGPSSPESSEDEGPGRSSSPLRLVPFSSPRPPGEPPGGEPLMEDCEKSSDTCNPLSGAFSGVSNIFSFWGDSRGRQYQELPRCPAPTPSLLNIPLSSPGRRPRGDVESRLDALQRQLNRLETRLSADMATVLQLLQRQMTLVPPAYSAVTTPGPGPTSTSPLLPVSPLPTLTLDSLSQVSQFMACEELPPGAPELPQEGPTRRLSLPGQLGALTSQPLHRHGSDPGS
Cytochrome P450 2C9, sequence (P11712 whole entry): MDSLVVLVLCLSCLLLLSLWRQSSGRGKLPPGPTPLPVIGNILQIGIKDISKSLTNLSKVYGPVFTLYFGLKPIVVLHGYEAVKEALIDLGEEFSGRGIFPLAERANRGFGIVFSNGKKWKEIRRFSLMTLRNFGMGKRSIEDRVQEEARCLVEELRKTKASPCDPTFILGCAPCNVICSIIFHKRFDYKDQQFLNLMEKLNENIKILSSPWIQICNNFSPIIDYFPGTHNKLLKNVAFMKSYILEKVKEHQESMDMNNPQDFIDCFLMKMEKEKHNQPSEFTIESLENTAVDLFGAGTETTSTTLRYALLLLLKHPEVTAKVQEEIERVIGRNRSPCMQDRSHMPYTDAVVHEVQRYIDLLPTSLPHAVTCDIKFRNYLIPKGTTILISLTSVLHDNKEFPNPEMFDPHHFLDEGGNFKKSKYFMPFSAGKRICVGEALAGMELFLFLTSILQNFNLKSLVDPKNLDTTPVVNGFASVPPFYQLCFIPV
Prostacyclin receptor, sequence (P43119 whole entry): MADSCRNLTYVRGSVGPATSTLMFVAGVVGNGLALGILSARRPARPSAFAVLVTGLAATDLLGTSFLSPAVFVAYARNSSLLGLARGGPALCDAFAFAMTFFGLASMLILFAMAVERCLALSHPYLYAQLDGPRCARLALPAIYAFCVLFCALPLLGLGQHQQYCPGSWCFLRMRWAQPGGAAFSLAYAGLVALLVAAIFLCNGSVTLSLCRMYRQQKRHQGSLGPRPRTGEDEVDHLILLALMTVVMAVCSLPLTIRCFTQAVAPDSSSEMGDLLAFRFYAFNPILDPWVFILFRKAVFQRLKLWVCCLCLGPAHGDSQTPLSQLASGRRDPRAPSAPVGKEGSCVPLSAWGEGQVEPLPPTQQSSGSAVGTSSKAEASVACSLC

Structure (SMILES)	IC50 [1] [µM]	IC50 [2] [µM]	also measured
COc1ccc(CC(=O)O)cc1-c1ccccc1CN1C(=O)O[C@H](c2ccccc2)[C@@H]1C	0.88	2	–
CCN(Cc1cc(C(F)(F)F)ccc1-c1cc(CC(=O)O)ccc1OC)C(=O)OCc1cc(F)cc(F)c1	0.003	0.011	–
C[C@H]1[C@@H](c2ccccc2)OC(=O)N1Cc1cc(C(F)(F)F)ccc1-c1cccc(CC(=O)O)c1	0.34	3	–
COc1ccc(-c2cc(CC(=O)O)ccc2OC)c(CN2C(=O)O[C@H](c3ccccc3)[C@@H]2C)c1	1.3	6.1	–
C[C@H]1[C@@H](c2ccccc2)OC(=O)N1Cc1cc(C(F)(F)F)ccc1-c1ccccc1CC(=O)O	41	62	–
COc1ccc(CC(=O)O)cc1-c1ccc(C(F)(F)F)cc1CNCCc1ccccc1	3.4	11	–
C[C@H]1[C@@H](c2ccccc2)OC(=O)N1Cc1cc(C(F)(F)F)ccc1-c1cccc(CCC(=O)O)c1	9.8	75	–
COc1ccc(CC(=O)O)cc1-c1ccc(C(F)(F)F)cc1CN(C(=O)OCc1ccccc1)C1CCCC1	0.011	0.053	–
CCN(Cc1cc(C(F)(F)F)ccc1-c1cc(CC(=O)O)ccc1OC)C(=O)OCc1ccc(Cl)cc1	0.003	0.007	IC50 [3]: 4 µM; IC50 (Thromboxane A2 receptor): 11.3 µM; IC50 (Prostacyclin receptor): 33 µM; IC50 (Cytochrome P450 3A4): 21 µM; IC50 (Cytochrome P450 2C9): 18 µM; IC50 (Cytochrome P450 2D6): > 30 µM; inhibition at 10 µM (hERG (KCNH2)): 22%
COc1ccc(CC(=O)O)cc1-c1ccc(C(F)(F)F)cc1CNC(=O)OCc1ccccc1	0.045	0.238	–
C[C@H]1[C@@H](c2ccccc2)OC(=O)N1Cc1cc(F)ccc1-c1ccc(CC(=O)O)cc1	0.36	1.8	–
COc1ccc(CC(=O)O)cc1-c1ccc(C(F)(F)F)cc1CN(C)C(=O)OCc1ccccc1	0.004	0.018	–
CCN(Cc1cc(C(F)(F)F)ccc1-c1cc(CC(=O)O)ccc1OC)C(=O)OCc1ccccc1	–	–	IC50 [3]: 4 µM; IC50 (Thromboxane A2 receptor): 23 µM; IC50 (Prostacyclin receptor): 56.2 µM; IC50 (Cytochrome P450 3A4): 18 µM; IC50 (Cytochrome P450 2C9): 18 µM; IC50 (Cytochrome P450 2D6): > 30 µM; half-life [4]: 8.7 h; half-life [5]: 7.4 h; bioavailability [6]: 89%; Activity (Mus musculus): Active; bioavailability [7]: 77%
COC(=O)N(Cc1ccccc1)Cc1cc(C(F)(F)F)ccc1-c1cc(CC(=O)O)ccc1OC	0.008	0.031	IC50 [3]: 12.6 µM; IC50 (Thromboxane A2 receptor): 62.4 µM; IC50 (Cytochrome P450 3A4): > 30 µM; IC50 (Cytochrome P450 2C9): > 30 µM; IC50 (Cytochrome P450 2D6): > 30 µM; inhibition at 10 µM (hERG (KCNH2)): 1.2%
CCN(Cc1cc(C(F)(F)F)ccc1-c1cc(CC(=O)O)ccc1OC)C(=O)OCc1cccc(Cl)c1	0.002	0.01	–
CCN(Cc1cc(C(F)(F)F)ccc1-c1cc(CC(=O)O)ccc1OC)C(=O)OC	0.009	0.016	IC50 [3]: 36.4 µM; IC50 (Thromboxane A2 receptor): 67.4 µM; IC50 (Cytochrome P450 3A4): > 30 µM; IC50 (Cytochrome P450 2C9): > 30 µM; IC50 (Cytochrome P450 2D6): > 30 µM; inhibition at 10 µM (hERG (KCNH2)): 5.9%
C[C@H]1[C@@H](c2ccccc2)OC(=O)N1Cc1cc(C(F)(F)F)ccc1-c1cccc(C(=O)O)c1	27	91	–
COc1ccc(CC(=O)O)cc1-c1ccc(C(F)(F)F)cc1CN1C(=O)O[C@H](c2ccccc2)[C@@H]1C	0.18	4.5	IC50 [3]: 31.3 µM; IC50 (Thromboxane A2 receptor): 63.7 µM; IC50 (Cytochrome P450 3A4): > 30 µM; IC50 (Cytochrome P450 2C9): > 30 µM; IC50 (Cytochrome P450 2D6): > 30 µM
CCN(Cc1cc(C(F)(F)F)ccc1-c1cc(CC(=O)O)ccc1OC)C(=O)OCc1ccccc1Cl	0.003	0.011	–
C[C@H]1[C@@H](c2ccccc2)OC(=O)N1Cc1cc(C(F)(F)F)ccc1-c1ccccc1CCC(=O)O	11	38	–
COc1ccc(CC(=O)O)cc1-c1ccc(F)cc1CN1C(=O)O[C@H](c2ccccc2)[C@@H]1C	0.36	1.3	–
COC(=O)N(CCc1ccccc1)Cc1cc(C(F)(F)F)ccc1-c1cc(CC(=O)O)ccc1OC	0.024	0.062	–
